# Activity calls are given as the source filed them.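 How the source made its calls, unless noted: active means viability at or below 10% of carrier control in both of two separate runs; inconclusive means viability at or below 10% in only one of the two runs; inactive means the rest.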
# Tests used:
# [1] = target: Pantothenate synthetase (Mycobacterium tuberculosis (strain ATCC 25618 / H37Rv)) (UniProt P9WIL5); experiment: Recombinant Mtb pantothenate synthetase (PanC) inhibitors, coupled enzyme, confirmatory (AID 375; call rule not given here;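 further: 0% = full reaction with vehicle and 100% = no enzyme background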); conditions: coupled enzyme assay; at 10 µM, stronger effect = higher value
# [2] = reducers of endogenous Her2 protein level, primary screen, SKBR3 breast tumor cells, AlphaScreen, ATP viability (AID 461;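 active means Her2 level under about 52% in both replicate screens, with viability over 70% of control, limit read from the data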;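 on Her2 level: lower value means less Her2 protein in the cells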;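 on viability: percent of carrier control wells set as 100% viability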); conditions: 18-24 h, measured here: SKBR3 viability, ATP luminescence, at 10 µM
# [3] = target: Receptor tyrosine-protein kinase erbB-2 (Homo sapiens) (UniProt P04626); experiment: as above; conditions: 18-24 h, at 10 µM, stronger effect = lower value
# [4] = SK-BR-3 cell growth inhibitors, pilot screen, 24 h, human (AID 572); conditions: SK-BR-3 viability, CellTiter-Glo luminescence, at 10 µM, stronger effect = lower value;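 further: compound exposure lasted between 18 and 24 h rather than exactly 24 h; 100% = carrier-treated control wells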
# [5] = HUVEC growth inhibition – cell-based, human, primary screen (AID 575;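 active means viability at or below 30% in both replicate assays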;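 further: 100% = median of untreated cell wells with 0.1% DMSO on each plate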); conditions: HUVEC proliferation, CellTiter-Glo luminescence, 72 h; at 10 µM; stronger effect = lower value
# How it was run: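 Test system – primary HUVEC, no more than 12 passages · Dosing – one dose, 10 µM final, 0.1% DMSO · Times – 72 h treatment at 37 °C · Measured by – ATP-based CellTiter-Glo luminescent read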
# [6] = growth inhibitors of H69AR lung tumor, primary screen, human, duplicate replicates (AID 580;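 active means viability at or under a set limit in both replicates, limit being median viability minus 3 SD, cut at about 48% in these data, passing the limit was not always enough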;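 further: 100% = mean luminescence of untreated wells and 0% = no signal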); conditions: H69AR lung tumor cells viability, ATP luminescence, 72 h; at 10 µM; stronger effect = lower value
# [7] = reversal of MRP1-mediated doxorubicin resistance, pilot screen, H69AR cells, doxorubicin co-treatment (AID 601;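 active means viability loss from added drug above about 55%, and viability with drug at most 40%, in both replicates, limit read from the data, passing the limit was not always enough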); conditions: CellTiter-Glo, 72 h, at 10 µM; for differential viability (reversal): stronger effect = higher value
# [8] = 384-well plate pilot, post-Golgi transport modulator project, inhibition of yeast transport mutant growth (AID 636; in the data active means inhibition above about 31%); conditions: absorbance 615 nm, about 18 h, stronger effect = higher value
# [9] = growth suppression of yeast trafficking mutant, preliminary HTS, modulators of trafficking downstream of Golgi apparatus project, 1536-format plate, OD 615 nm (AID 637; in the data active means inhibition above about 30%); conditions: yeast transport mutant growth, absorbance 615 nm, 18 h; stronger effect = higher value
# [10] = H69AR cells + 2 uM doxorubicin, measured here: viability with 2 uM doxorubicin, stronger effect = lower value
# [11] = H69AR cells, compound alone cytotoxicity
# Chain of Pantothenate synthetase (Mycobacterium tuberculosis (strain ATCC 25618 / H37Rv)) (P9WIL5 whole entry, looked up): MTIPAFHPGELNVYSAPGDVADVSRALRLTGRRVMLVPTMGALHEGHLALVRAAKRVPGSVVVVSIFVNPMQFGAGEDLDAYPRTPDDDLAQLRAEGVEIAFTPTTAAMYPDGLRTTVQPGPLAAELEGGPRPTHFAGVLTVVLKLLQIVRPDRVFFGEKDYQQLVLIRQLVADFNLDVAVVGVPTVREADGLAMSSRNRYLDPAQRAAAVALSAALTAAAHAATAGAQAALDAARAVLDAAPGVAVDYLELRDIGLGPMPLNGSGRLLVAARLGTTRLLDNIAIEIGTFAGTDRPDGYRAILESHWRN
# Chain of Receptor tyrosine-protein kinase erbB-2 (Homo sapiens) (P04626 whole entry, looked up): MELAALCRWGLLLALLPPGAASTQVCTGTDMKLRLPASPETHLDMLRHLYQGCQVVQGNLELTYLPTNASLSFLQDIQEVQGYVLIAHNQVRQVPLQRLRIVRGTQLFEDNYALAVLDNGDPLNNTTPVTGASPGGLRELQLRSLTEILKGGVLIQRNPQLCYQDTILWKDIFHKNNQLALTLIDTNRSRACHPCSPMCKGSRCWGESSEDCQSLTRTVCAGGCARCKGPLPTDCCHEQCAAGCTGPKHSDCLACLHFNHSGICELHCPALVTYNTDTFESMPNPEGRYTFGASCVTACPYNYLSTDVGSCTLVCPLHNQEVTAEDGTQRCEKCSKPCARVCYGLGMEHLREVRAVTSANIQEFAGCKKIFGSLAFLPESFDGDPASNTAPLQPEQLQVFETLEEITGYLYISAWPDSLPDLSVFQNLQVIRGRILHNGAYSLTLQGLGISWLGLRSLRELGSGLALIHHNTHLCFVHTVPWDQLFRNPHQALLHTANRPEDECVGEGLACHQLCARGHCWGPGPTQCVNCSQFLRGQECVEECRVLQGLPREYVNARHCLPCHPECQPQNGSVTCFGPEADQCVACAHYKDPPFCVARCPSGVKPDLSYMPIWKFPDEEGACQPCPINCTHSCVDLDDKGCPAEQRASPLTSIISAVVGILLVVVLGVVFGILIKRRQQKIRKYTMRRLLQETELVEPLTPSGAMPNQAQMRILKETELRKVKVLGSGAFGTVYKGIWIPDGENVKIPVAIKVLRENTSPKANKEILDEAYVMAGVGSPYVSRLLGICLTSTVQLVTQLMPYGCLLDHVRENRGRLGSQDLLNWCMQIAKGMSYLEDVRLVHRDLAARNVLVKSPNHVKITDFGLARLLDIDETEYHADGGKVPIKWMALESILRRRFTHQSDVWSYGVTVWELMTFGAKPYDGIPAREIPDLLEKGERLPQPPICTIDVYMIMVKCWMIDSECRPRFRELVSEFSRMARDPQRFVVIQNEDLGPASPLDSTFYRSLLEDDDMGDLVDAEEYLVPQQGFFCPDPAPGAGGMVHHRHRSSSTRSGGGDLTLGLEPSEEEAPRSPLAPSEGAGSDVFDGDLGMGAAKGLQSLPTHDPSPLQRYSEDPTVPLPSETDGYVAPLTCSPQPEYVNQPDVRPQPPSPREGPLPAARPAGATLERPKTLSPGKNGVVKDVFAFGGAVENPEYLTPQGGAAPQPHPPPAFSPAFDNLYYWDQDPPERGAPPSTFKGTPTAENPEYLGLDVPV
Compound,inhibition [1],viability [2] [%],Her2 level [3],viability [4],viability [5],viability [6],differential viability (reversal) ([7]; H69AR cells + 2 uM doxorubicin),"viability [7, 10] [%]","viability [7, 11] [%]",inhibition [8],inhibition [9]
CC1CCC(C(=O)NC(C(=O)N2CCC3(CC2)OCCO3)C(C)C)CC1 (stereo not given),3% (inactive),96.5,98.5% (inactive),96.5% (inactive),114% (inactive),99.5% (inactive),8.49% (inactive),91,99.5,-6.36% (inactive),-5.25% (inactive)
CC(=O)C1C(=O)NC23CCCCC2C1c1ccccc1O3 (stereo not given),0% (inactive),88,91.5% (inactive),88% (inactive),109% (inactive),99.3% (inactive),4.31% (inactive),95,99.3,-3.87% (inactive),-0.16% (inactive)
O=C(CN1C(=O)CN=C(c2ccccc2)c2ccccc21)NCc1ccco1,2% (inactive),98,100% (inactive),98% (inactive),96.7% (inactive),80.4% (inactive),-1.24% (inactive),81.7,80.4,-3.42% (inactive),-5% (inactive)
COc1cc(/C=N/n2cnnc2)ccc1OC(=O)N(C)C,6% (inactive),97,96.5% (inactive),97% (inactive),99.5% (inactive),102% (inactive),9.57% (inactive),92.7,102,-4.21% (inactive),-2.06% (inactive)
COc1ccccc1-n1c(O)c(C=NCc2ccc3c(c2)OCO3)c(=O)[nH]c1=O,7% (inactive),93.5,91.5% (inactive),93.5% (inactive),81.3% (inactive),91.8% (inactive),3.46% (inactive),88.3,91.8,-2.43% (inactive),-0.48% (inactive)
CSc1ccc(C(=O)C(C)(C)N2CCOCC2)cc1,0% (inactive),106,107% (inactive),106% (inactive),112% (inactive),105% (inactive),18.2% (inactive),87.2,105,-2.76% (inactive),6.56% (inactive)
COc1ccc(C2NCc3ccc4c(c3-n3cccc32)OCO4)cc1O (stereo not given),0% (inactive),110,73% (inactive),110% (inactive),40.7% (inactive),25.5% (active),-41.5% (inactive),67,25.5,-5.79% (inactive),-5.56% (inactive)
O=C(NC1(C(F)(F)F)Oc2ccc(Cl)cc2O1)N1CCC2(CC1)OCCO2 (stereo not given),1% (inactive),91.5,87.5% (inactive),91.5% (inactive),58.5% (inactive),27.9% (active),-23.8% (inactive),51.7,27.9,-2.47% (inactive),-5.56% (inactive)
N#Cc1ccccc1Cn1cc(C(=O)C2CC2)c2ccccc21,0% (inactive),86,103% (inactive),86% (inactive),81.5% (inactive),59.4% (inactive),-32.4% (inactive),91.8,59.4,-3.38% (inactive),-5.5% (inactive)
C=CCn1c(O)c(C(C)=NCCCO)c(=O)[nH]c1=O,0% (inactive),93,114% (inactive),93% (inactive),107% (inactive),94.3% (inactive),2.26% (inactive),92.1,94.3,-4.94% (inactive),-8.5% (inactive)
Cc1nn(Cc2ccccc2Cl)c(Cl)c1C(=O)OCC(=O)NCc1ccco1,0% (inactive),85,76% (inactive),85% (inactive),98.6% (inactive),85.6% (inactive),-6.68% (inactive),92.3,85.6,-3.2% (inactive),-0.82% (inactive)
COc1ccc(OC)c(C2=NOC(C(=O)N3CCC4(CC3)OCCO4)C2)c1 (stereo not given),7% (inactive),106,99% (inactive),106% (inactive),103% (inactive),99% (inactive),13% (inactive),86,99,-6.49% (inactive),0.5% (inactive)
CCCCn1c(O)c(C(C)=NCCc2ccccc2)c(=O)[nH]c1=O,0% (inactive),88.5,89.5% (inactive),88.5% (inactive),95.6% (inactive),100% (inactive),4.16% (inactive),95.9,100,-0.26% (inactive),9.51% (inactive)
CCN1CCN(c2ncnc3ccc(Br)cc23)CC1,0% (inactive),100,110% (inactive),100% (inactive),59.2% (inactive),91.2% (inactive),-8.96% (inactive),100,91.2,-0.79% (inactive),5.25% (inactive)
CN1C(=O)N(C)C(=O)C2(Cc3ccccc3N3CCOCC32)C1=O (stereo not given),0% (inactive),104,88% (inactive),104% (inactive),94.8% (inactive),102% (inactive),8.12% (inactive),94,102,-6.8% (inactive),-2.86% (inactive)
CCCCCCn1c(O)c(C=NC2CCN(Cc3ccccc3)CC2)c(=O)[nH]c1=O,0% (inactive),83,67.5% (inactive),83% (inactive),72.3% (inactive),74.8% (inactive),5.99% (inactive),68.8,74.8,-1.05% (inactive),4.84% (inactive)
CCOc1ccc(-n2c(O)c(C=NCCN(CC)CC)c(=O)[nH]c2=O)cc1,0% (inactive),87,105% (inactive),87% (inactive),100% (inactive),103% (inactive),-0.4% (inactive),103,103,2.13% (inactive),-8.06% (inactive)
O=C(c1ccncc1)C12CN3CN(CN(C3)C1)C2,0% (inactive),115,114% (inactive),115% (inactive),97.6% (inactive),89.5% (inactive),5.16% (inactive),84.4,89.5,-3.25% (inactive),-2.5% (inactive)
Cc1ccc(OCC(=O)NCCN2CCN(C(=O)COc3ccc(C)cc3)CC2)cc1,0% (inactive),124,106% (inactive),124% (inactive),88.5% (inactive),95.2% (inactive),1.29% (inactive),93.9,95.2,-1.76% (inactive),-5.56% (inactive)
O=C(CCCOc1ccc(Cl)cc1Cl)N1CCC2(CC1)OCCO2,0% (inactive),106,96.5% (inactive),106% (inactive),93.3% (inactive),92.5% (inactive),11.1% (inactive),81.5,92.5,-5% (inactive),-2% (inactive)
Nc1ccccc1C(=O)OC1CSC1,0% (inactive),132,110% (inactive),132% (inactive),105% (inactive),89.2% (inactive),0.43% (inactive),88.7,89.2,-2.53% (inactive),1.45% (inactive)
CC(C)(C)OC(=O)c1c(N)n(Cc2ccco2)c2nc3ccccc3nc12,3% (inactive),98.5,76% (inactive),98.5% (inactive),62.5% (inactive),65.4% (inactive),-9.48% (inactive),74.8,65.4,0.79% (inactive),-6.13% (inactive)
O=C(O)C1(c2ccc(Cl)cc2)CCC1,0% (inactive),109,91.5% (inactive),109% (inactive),97.2% (inactive),91.7% (inactive),-1.85% (inactive),93.6,91.7,-6.13% (inactive),-3.02% (inactive)
CCN(CC)CCN=Cc1c(O)n(CCC2=CCCCC2)c(=O)[nH]c1=O,5% (inactive),90.5,86% (inactive),90.5% (inactive),62.5% (inactive),74.7% (inactive),-11.4% (inactive),86.1,74.7,-5.84% (inactive),-4.29% (inactive)
CCOc1ccc(Br)c(C2(O)CC(C)N(C)CC2C)c1 (stereo not given),1% (inactive),80.5,80.5% (inactive),80.5% (inactive),68.2% (inactive),96.7% (inactive),19.5% (inactive),77.1,96.7,-6% (inactive),-1.48% (inactive)
CC1=C(C(=O)N2CCC3(CC2)OCCO3)C2(CCC(C)CC2)OC1=O (stereo not given),0% (inactive),92.5,102% (inactive),92.5% (inactive),101% (inactive),98.4% (inactive),-4.92% (inactive),103,98.4,-0.77% (inactive),0.17% (inactive)
CCOc1cc2[nH]c(=S)n(CCCC(=O)N3CCC4(CC3)OCCO4)c(=O)c2cc1OCC,0% (inactive),88.5,85.5% (inactive),88.5% (inactive),78.2% (inactive),89.2% (inactive),-4% (inactive),93.2,89.2,-4.59% (inactive),-4.75% (inactive)
CN(C)c1cc(N)c2c(n1)CCC2 (tested in a mixture with another compound),0% (inactive),113,134% (inactive),113% (inactive),102% (inactive),86.1% (inactive),-1.48% (inactive),87.6,86.1,-4.49% (inactive),-5.17% (inactive)
CC(C)CC12CN3CCN(CC(C3)/C1=N/O)C2,0% (inactive),107,101% (inactive),107% (inactive),108% (inactive),96.4% (inactive),8.57% (inactive),87.8,96.4,-5.54% (inactive),-0.98% (inactive)
Cc1ccc(C2SCC(=O)Nc3c2c(=O)[nH]n3C2CCOC(C)(C)C2)cc1 (stereo not given),0% (inactive),100,92% (inactive),100% (inactive),90.9% (inactive),98.2% (inactive),11.2% (inactive),87,98.2,-5.66% (inactive),5.83% (inactive)

# — PubChem BioAssay
